# TNF necrop inh: inhibitors of TNF-alpha triggered necroptosis, primary screen, cell-based, Jurkat FADD-/-, single concentration | Jurkat FADD-/- TNF necroptosis rescue, ATP luminescence, 24 h; 0 = TNF only, 100 = no-TNF cells | AID 463075, 2010 | activation (protection from cell death), % at 10 µM | hit rate 0.068% among 220,000;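 active = activation, meaning protection from cell death, of at least 50% relative to plate controls; inactive = activation below 50%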;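 also: necroptosis triggered by 40 ng/mL TNF-alpha added together with compound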
# RBBP9 inh: human RBBP9 inhibitors, primary screen, biochemical, fluorescence polarization, FP-Rh probe, HTS; AID 1515, 2009; recombinant RBBP9; hit rate 0.2% among 220,000; Serine hydrolase RBBP9 (Homo sapiens), O75884; inhibition, % at 7.94 µM;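 active = inhibition above the campaign mean of all tested compounds plus 3 SD, cut at about 14% in these data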
#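 Controls: DMSO-treated enzyme wells and wells lacking RBBP9 | Material: RBBP9 protein | Technique: Fluorescence polarization | Replication: Single well per compound, no replicates | Buffer or medium: Tris-NaCl-Pluronic buffer, pH 8.0 | Timing: 30 min compound preincubation, 45 min probe labeling, 25 °C | Read-out basis: Percent inhibition from mP, scaled between DMSO and no-protein wells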
# Wee1 degr inh: Wee1 degradation inhibitors, primary screen, cell-based, HeLa, Wee1K328M-luciferase, luminescence; reporter increase, % at 5 µM; hit rate 1.2% among 220,000; HeLa Luc-Wee1K328M stability; 100% = proteasome inhibitor MG132 effect; Wee1-like protein kinase (Homo sapiens), P30291;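 active = activation above the mean of all tested compounds plus 3 SD, set per screening run, cut at about 8.8% in these data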;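 also: cells exposed to compound for 20 h before luminescence read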
# p97 inhibitor: inhibitors of human p97 ATPase, primary screen, biochemical; Transitional endoplasmic reticulum ATPase (Homo sapiens), P55072; recombinant p97 ATPase, Kinase-Glo ATP luminescence, 3 h; inhibition, % at 8 µM; hit rate 0.42% among 220,000; AID 1481, 2009; in the data active = inhibition above about 15%
# PfM18AAP inh-1: PfM18AAP inhibitors, malaria aminopeptidase, primary screen, biochemical, QFRET, recombinant enzyme | M18 aspartyl aminopeptidase (Plasmodium falciparum 3D7) | H-Glu-NHMec fluorogenic cleavage | inhibition, % at 7.35 µM | hit rate 1.2% among 290,000 | AID 1822, 2009;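 active = inhibition above the campaign mean inhibition over all tested compounds plus 3 SD, cut at about 28% in these data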
# L929 necroptosis: inhibitors of zVAD-triggered necroptosis, primary screen, L929 cells | viability rescue, % at 10 µM | AID 1377, 2008 | hit rate 0.38% among 220,000 | L929 zVAD necroptosis rescue, ATP luminescence, 24 h; with zVAD 60 µM;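 active = activation, scaled between plate controls, above about 75%, limit read from the data; inactive = activation under that limit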
# PfM18AAP inh-2: PfM18AAP inhibitors, malaria aminopeptidase, confirmation, biochemical, QFRET, recombinant enzyme, triplicate; shares compounds with PfM18AAP inh-1; inhibition, % at 7.35 µM; AID 2170, 2009; H-Glu-NHMec fluorogenic cleavage; hit rate 28% among 2,400;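 active = mean inhibition over replicate wells above the hit cutoff set for the earlier primary screen, cut at about 29% in these data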
# CTSL1 counter: cathepsin L1 inhibitors, retest, confirmation, counter-screen for PFM18AAP inhibitor project, biochemical, QFRET, triplicate; shares compounds with PfM18AAP inh-1; purified cathepsin L1, Z-Leu-Arg-MCA fluorescence; inhibition, % at 5.96 µM; 2,400 tested, under 10 active;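 active = average inhibition across replicates above the hit cutoff set in the earlier primary screen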
# Numbers stand for hits; n = inactive; x = not tested or not shown. An excerpt weighted towards active compounds, which were near 2.7% of everything screened.
SMILES,TNF necrop inh,RBBP9 inh,Wee1 degr inh,p97 inhibitor,PfM18AAP inh-1,L929 necroptosis,PfM18AAP inh-2,CTSL1 counter
O=C(/C=C/c1ccco1)NC(=S)Nc1cc(-c2nc3ccccc3s2)ccc1Cl,n,n,n,n,n,n,x,x
Cc1cc(-c2nnc(CCC(=O)N(C)C(C)c3cccs3)o2)no1 (centres undefined),n,n,n,n,n,n,x,x
Cc1cccc2[nH]c(SCC(=O)N3CCOCC3)nc12,n,n,n,n,n,n,x,x
CCCOc1ccc(/C=C2/C(=O)ON=C2C)cc1OCC,x,x,x,x,40,x,42,n
O=C(CSCc1cccc(CSCC(=O)Nc2ccccc2)n1)Nc1ccccc1,n,n,n,n,n,n,x,x
O=C(NNc1cc(Cl)ccc1Cl)c1cccs1,n,n,n,n,52,n,n,n
COc1cccc(C(=O)NNC(=O)Cc2csc(N)n2)c1,n,n,n,n,36,n,n,n
CSc1nnc2ccc(-c3cccs3)nn12,n,n,n,n,n,n,x,x
CC/C(=C/c1sc2ccccc2[n+]1CC)SC,n,n,n,n,45.8,n,n,n
CC(Sc1ccc(S(=O)(=O)N2CCOCC2)cc1[N+](=O)[O-])C(=O)O (centres undefined),n,n,n,n,33,n,n,n
CN1C(=O)CS(=O)c2ccc(C(=O)NC3CC3)cc21 (centres undefined),n,n,n,n,44,n,n,n
CCCCCC(=O)NNC(=S)NC(=O)c1ccccc1[N+](=O)[O-],n,n,n,n,n,n,x,x
N#Cc1cnc2ncnn2c1-c1ccccc1,n,n,n,n,56,n,n,n
CCOC(=O)c1cnc2c(C(=O)OC)cccc2c1NCc1ccco1,n,n,n,n,41,n,n,n
Cc1ccc(NC(=O)Nc2cc(S(C)(=O)=O)ccc2Cl)cc1,n,n,n,n,n,n,x,x
COC(=O)C(C)Sc1n[nH]c(=S)s1 (centres undefined),n,n,n,n,37,n,n,n
CCOC(=O)c1sc2cccc(Cl)c2c1N,n,n,n,n,n,n,x,x
Cc1ccc(-n2c(-c3ccco3)n[nH]c2=S)cc1,n,n,n,n,32.4,n,n,n
c1ccc(-c2cn(-c3ccccc3)c3[n+]2CCS3)cc1,n,n,n,n,n,n,x,x
Cc1cc(C(=O)N2CCC(Cc3ccccc3)CC2)c(C)o1,x,x,x,x,n,x,x,x
O=S(=O)(NNc1ccc(F)cc1F)c1cccc(Cl)c1,x,x,x,x,36,x,n,n
CC1(C)C(C=C(Cl)Cl)C1C(=O)Nc1ccc([N+](=O)[O-])cc1 (centres undefined),n,n,n,n,n,n,x,x
COc1ccc(N2CCN(C(=O)C3CCN(C(=O)c4cccc(Cl)c4)CC3)CC2)cc1,x,x,x,x,n,x,x,x
O=C1CC(=O)Nc2cc(S(=O)(=O)N3CCN(c4ccc([N+](=O)[O-])cc4)CC3)ccc2N1,x,x,x,x,n,x,x,x
CSCC[C@H](NC(=O)N1CCn2c1nc1ccccc12)C(=O)N[C@@H](C(=O)O)c1ccccc1,x,x,x,x,51,x,42,n
Cc1ccc(S(=O)(=O)Nc2cc(Cl)c(O)c3ncccc23)cc1,x,x,x,x,38.6,x,n,n
Cc1ccc(CNC(=O)C2CCC(=O)N(C3CCCC3)C2)c(F)c1F (centres undefined),x,x,x,x,n,x,x,x
CCC(C)c1ccc(O)c(N)c1 (centres undefined),n,n,n,n,64,n,69,n
O=C(O)c1cccc(NC(=S)N/N=C/c2cccc(O)c2)c1,n,n,n,n,50,n,n,n

# Assay outcomes from PubChem BioAssay.
